# Reference: paper PMC11526549 (Journal of Nanobiotechnology, 2024)
# Read-outs that look alike come from different tables or passages of the source. Positions of bridges follow the written chain, without caps; N, C: chain ends. Residues, ends and D or L forms follow the SMILES beside them. *: point of attachment. Fmoc = O=C(OCC1c2ccccc2-c2ccccc21)*
# Assays:
# [1] = system: E. coli CGMCC 1.90026; experiment: Time-kill kinetics; type: cell-based, Escherichia coli; details: 1×, 2× or 4× MIC
# Summary of the method: (§1)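 Counts on MHA at 0, 0.5, 1, 2, 4, 6, 8, 10 and 24 h, in triplicate. MDK99 and MDK99.99 are the minimum times to 99% and 99.99% kill.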
# [2] = system: S. aureus CGMCC 1.90032; experiment: Time-kill kinetics; type: cell-based, Staphylococcus aureus
# Summary of the method: as §1
# [3] = system: E. coli; experiment: Cytoplasmic membrane potential, DiSC3; type: cell-based, Escherichia coli; details: DiSC3-5, 5-80 µM, no dose-dependent effect
# Summary of the method: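 Clinical isolate E. coli CGMCC 1.90026 exposed to test compound. Cytoplasmic membrane potential change followed with the potentiometric dye DiSC3-5.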
# [4] = system: E. coli liposomes (polar lipid extracts); experiment: Membrane fluidity assay, Laurdan GP; type: cell-based, Escherichia coli; details: 5-80 µM, 1 h, concentration-dependent, n=3
# [5] = system: E. coli CGMCC 1.90026; experiment: Mouse mastitis model; type: in vivo
# Summary of the method: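 Female ICR mice 10 d post-partum, pups removed 2 h before infection. Under anaesthesia, 0.5 mm trimmed from the fourth nipple pair. Mid-log E. coli CGMCC 1.90026 (PBS-washed, 5×10^3 CFU/mL, 100 µL) given through the nipple duct. 3 h later, test compound (100 or 200 µM) given via the mammary duct. Groups: uninfected, untreated, ceftiofur sodium 200 µM. Mammary TNF-α, IL-1β, IL-6 and IL-2 measured.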
# [6] = system: S. aureus CGMCC 1.90032; experiment: Mutation-proof concentration; type: cell-based, Staphylococcus aureus
# [7] = CMC determination with ANS fluorescent probe; type: physicochemical; details: in PBS
# Summary of the method: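 CMC is the crossing point of the 480 nm intensity plotted against log peptide concentration. A parallel run at 80 µM peptide adds LPS or LTA (final 1 µM) to test their effect on assembly.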
# [8] = system: E. coli CGMCC 1.90026; experiment: Membrane integrity, PI uptake by flow cytometry; type: cell-based, Escherichia coli; details: range over 5-80 µM and both E. coli strains (Fig. 7A, Figure S15A)
# Summary of the method: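 Clinical E. coli CGMCC 1.90026 treated with test compound at 5, 20, 40 or 80 µM. Propidium iodide-positive cells counted by flow cytometry as the membrane penetration rate.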
# [9] = system: S. aureus; experiment: Membrane fluidity assay, Laurdan GP; type: cell-based, Staphylococcus aureus; details: 5-80 µM, 1 h, n=3
# [10] = system: S. aureus CGMCC 1.90032; experiment: Mouse mastitis model; type: in vivo; details: compared with NC group
# Summary of the method: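 Female ICR mice 10 d post-partum, separated from pups 2 h before infection. Under anaesthesia, nipple tip trimmed 0.5 mm. Mid-log S. aureus CGMCC 1.90032 (PBS-washed, 1×10^3 CFU/mL, 100 µL) inoculated via the fourth-pair nipple ducts. Test compound (100 or 200 µM) given intraductally 3 h post-infection. Groups: uninfected, untreated, ceftiofur sodium 200 µM. Mammary and spleen organ indices recorded.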
# [11] = system: E. coli CGMCC 1.90026; experiment: Mutation-proof concentration; type: cell-based, Escherichia coli
# [12] = Proteolytic stability in trypsin, HPLC; type: in vitro ADME; details: trypsin (1 w/v%)
# Summary of the method: (§2)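 Test compound (2560 µM) incubated with 1 w/v% trypsin at 37 °C. Aliquots taken at 0.5, 1, 2, 4 and 6 h, diluted to 256 µM in 0.1% TFA/water and quantified by HPLC. Remaining peptide calculated as a time course; n=3.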
# [13] = LTA binding assay with BC probe; set-up: species or system S. aureus; details: BC probe 10 µM, LTA 1 µM, Tris 50 mM pH 7.4; 0.125-64 µM peptide; n=3
# [14] = system: trypsin; experiment: Trypsin resistance of LPS-induced nanofibers versus nanoparticles, HPLC; type: in vitro ADME; details: n=3
# Summary of the method: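 Peptide (80 µM), LPS (1 µM) and trypsin (10 µM) combined in different orders. In one arm LPS pre-forms nanofibers before trypsin; in another peptide is pre-incubated with trypsin before LPS. A non-specific assembly condition serves as reference. Peptide retention measured by HPLC and expressed as a ratio to that reference; n=3.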
# [15] = Metabolic stability in liver tissue homogenate, HPLC; type: in vitro ADME; details: mouse liver tissue homogenate 50 mg/mL, 8 h, mean of n=3
# [16] = ζ-potential; type: physicochemical; details: 80 µM in PBS pH 7.4, room temperature
# [17] = LPS binding assay with BC probe; set-up: species or system E. coli; details: BC probe 10 µM, LPS 1 µM, Tris 50 mM pH 7.4; 0.125-64 µM peptide; n=3
# [18] = Particle size of self-assembled AMPs; type: physicochemical; details: 80 µM peptide, SEM/TEM
# Summary of the method: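 Test compound at 80 µM, alone or with LPS or LTA (final 1 µM), imaged by SEM and TEM to assess assembly morphology and particle size.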
# [19] = system: E. coli ATCC 25922; experiment: Serum stability test; type: in vitro ADME, Escherichia coli; details: 37°C, 8 h, MIC vs E. coli ATCC 25922
# [20] = cited from earlier work
# [21] = in comparison to self-assembled nanoparticles CPC-2; cited from earlier work
# [22] = cited from earlier work; remark: listed apart in the source
# [23] = system: trypsin; experiment: Proteolytic stability in trypsin, HPLC; type: in vitro ADME; details: 1 w/v% trypsin, after 4 h, HPLC
# Summary of the method: as §2
# [24] = system: mouse erythrocytes; experiment: Hemolysis assay; type: cell-based; details: 128 μM peptide, 8% mouse erythrocytes, 1 h, OD 540 nm; n=5
# Summary of the method: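 Test compound (1–128 µM final) mixed 1:1 by volume with 8% mouse erythrocytes, 37 °C, 1 h. Spun 1500 rpm, 5 min, and supernatant A540 read. PBS set 0% and 0.1% Triton X-100 set 100%. Hemolysis (%) = (A_peptide−A0)/(A100−A0)×100.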
molecule,measurement,setting,value
CC(C)[C@@H]1NC(=O)CNC(=O)[C@H](CC(N)=O)NC(=O)[C@H](CCCNC(=N)N)NC(=O)[C@H](Cc2ccc(O)cc2)NC(=O)[C@H](C(C)C)NC(=O)[C@@H](NC(=O)[C@@H](NC(=O)[C@H](CC(N)=O)NC(=O)[C@H](Cc2c[nH]c3ccccc23)NC(=O)[C@H](C)NC(=O)[C@H](Cc2ccccc2)NC(=O)CN)C(C)C)CSSC[C@@H](C(=O)N[C@@H](Cc2c[nH]cn2)C(=O)N[C@@H](CCCNC(=N)N)C(=O)N[C@@H](CCCNC(=N)N)C(=O)N[C@@H](C)C(=O)N[C@@H](CC(N)=O)C(N)=O)NC(=O)[C@H](C(C)C)NC(=O)[C@H](CCCNC(=N)N)NC1=O [N6] (H-GFAWNVCVYRNGVRVCHRRAN-NH2; disulfide 7-16),time to complete eradication,[1],≤ 4 h
same,MDK99,[2]; minimum time for 99% sterilization,1.45 h
same,MDK99.99,[2]; minimum time for 99.99% sterilization,1.99 h
same,plasma membrane depolarization,[3],underwent depolarization
same,Laurdan GP (membrane fluidity),[4],significant increase in Laurdan GP
same,histopathology of mammary gland (HE),[5],significant improvement in inflammatory symptoms
same,"levels of inflammatory factors (TNF-α, IL-1ß, IL-6 and IL-2) in mammary tissue","[5]; 100 or 200 µM, ELISA, n=4",significantly reduced
same,SI (MPCs/MIC),[6],6.4
same,self-assembly by ANS fluorescence,[7]; fluorescence in direct correlation with concentration,incapable of self-assembling
same,membrane penetration rates toward E. coli,[8],2.34 -80.7%
same,Laurdan GP (membrane fluidity),[9],also increased
same,indices of the mammary gland and spleen,[10],significantly decreased
same,SI (MPCs/MIC),[11],6.4
CC(C)C[C@H](NC(=O)[C@H](CCCCN)NC(=O)OCC1c2ccccc2-c2ccccc21)C(=O)N[C@H](C(=O)N[C@@H](Cc1ccccc1)C(=O)N[C@@H](Cc1ccccc1)C(=O)N[C@@H](CCCCN)C(=O)NCC(=O)N[C@@H](Cc1ccccc1)C(=O)N[C@@H](C)C(=O)N[C@@H](Cc1c[nH]c2ccccc12)C(=O)N[C@@H](CC(N)=O)C(=O)N[C@H](C(=O)N[C@H]1CSSC[C@@H](C(=O)N[C@@H](Cc2c[nH]cn2)C(=O)N[C@@H](CCCNC(=N)N)C(=O)N[C@@H](CCCNC(=N)N)C(=O)N[C@@H](C)C(=O)N[C@@H](CC(N)=O)C(N)=O)NC(=O)[C@H](C(C)C)NC(=O)[C@H](CCCNC(=N)N)NC(=O)[C@H](C(C)C)NC(=O)CNC(=O)[C@H](CC(N)=O)NC(=O)[C@H](CCCNC(=N)N)NC(=O)[C@H](Cc2ccc(O)cc2)NC(=O)[C@H](C(C)C)NC1=O)C(C)C)C(C)C [FKN] (Fmoc-KLVFFKGFAWNVCVYRNGVRVCHRRAN-NH2; disulfide 13-22),time to complete eradication,[1],≤ 4 h
same,"remaining at 6 h, 2560 µM","[12]; peptide retention rate, 1 w/v% trypsin, 6 h, HPLC, mean of n=3",44.2%
same,affinity to LTA of S. aureus,[13],even greater than that of N6
same,time to complete kill,[2]; various concentrations,≤ 1 h
same,protein retention rate of nanofibers,"[14]; 80 µM peptide pre-incubated with LPS 1 µM, then trypsin 10 µM 0.5 h",90.1%
same,protein retention rate of nanoparticles,"[14]; 80 µM peptide without LPS pre-assembly, trypsin 10 µM 0.5 h",76.63%
same,peptide retention rate in liver tissue,[15],33.93%
same,critical micelle concentration (CMC),"[7]; ANS 25.6 µM, 1 h, fluorescence at 480 nm vs log concentration",7.94 µM
same,zeta-potential,[16],24 mV
same,affinity to LPS of E. coli,[17],even greater than that of N6
same,particle sizes of nanoparticles,[18],69.78±11.56 nm
same,MIC after incubation in 25% serum,[19],stable MICs
FLGALFRALSRLL [PTP-7],stability in serum,[20]; before self-assembly,2 h
same,stability in serum,[20]; by self-assembly technology,more than 5 h
Chitosan-GPLGVRGC-PEG2000- CGGG(KLAKLAK)2 [CPC-1],prolongation of the half-life at the site of infection,[21],fourfold
BP-KFFVLK-RLKLILKSK [BET],time to complete transformation from nanoparticles to nanofibers,[22]; LPS induction,72 h
CC(C)[C@@H]1NC(=O)CNC(=O)[C@H](CC(N)=O)NC(=O)[C@H](CCCNC(=N)N)NC(=O)[C@H](Cc2ccc(O)cc2)NC(=O)[C@H](C(C)C)NC(=O)[C@@H](NC(=O)[C@@H](NC(=O)[C@H](CC(N)=O)NC(=O)[C@H](Cc2c[nH]c3ccccc23)NC(=O)[C@H](C)NC(=O)[C@H](Cc2ccccc2)NC(=O)CN)C(C)C)CSSC[C@@H](C(=O)N[C@@H](Cc2cnc[nH]2)C(=O)N[C@@H](CCCNC(=N)N)C(=O)N[C@@H](CCCNC(=N)N)C(=O)N[C@@H](C)C(=O)N[C@@H](CC(N)=O)C(N)=O)NC(=O)[C@H](C(C)C)NC(=O)[C@H](CCCNC(=N)N)NC1=O [N6] (H-GFAWNVCVYRNGVRVCHRRAN-NH2; disulfide 7-16),degradation in trypsin,[23],completely degraded
same,"metabolised at 0.5 h, 2560 µM",[12],> 50%
same,peptide retention rate in liver tissue,[15],less than 9.76%
same,hemolysis rate,[24],no hemolysis
same,MIC after incubation in 25% serum,[19],twofold
BP-KLVFF -RLYLRIGRR [HDMP],time to complete transformation from nanoparticles to nanofibers,[22]; LTA induction,48 h
